Experimental data as given in PMC11164251 (International journal of biological macromolecules, 2023).
Changes are numbered by the printed parent chain. Where two headings read alike, the source gives them in different places. Peptide text beside a SMILES is read from it.

Key:
HsTFIIS LW domain [1] = target: HsTFIIS LW domain (Homo sapiens, UniProt P23193); assay: ITC of HsLeo1 peptides with the HsTFIIS LW domain; type: binding; settings: pH 7.4, 25 °C
Procedure, shortened: (§1)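 Recombinant N-His-tagged LW domain (wild type or point mutant), expressed in E. coli BL21 (DE3) (0.5 mM IPTG, 16 °C, 20 h) and purified by Ni-NTA, gel filtration and ion exchange. ITC: 50 uM protein in cell, 1mM synthetic Leo1 peptides in syringe, 16 × 2 μl injections at 120 s intervals. Buffer: 25 mM Tris, 200 mM NaCl, 1 mM EDTA, 1 % glycerol, pH 7.4, 25 °C. Peptide-into-buffer heat of dilution subtracted.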

HsTFIIS LW domain [2] = target: HsTFIIS LW domain (Homo sapiens, UniProt P23193, I70A); assay: ITC of HsLeo1 peptides with the HsTFIIS LW domain; type: binding; settings: HsTFIIS1–96 LW mutant I70A, pH 7.4, 200 mM NaCl, 25 °C
Procedure, shortened: as §1

HsTFIIS LW domain [3] = target: HsTFIIS LW domain (Homo sapiens, UniProt P23193, K67A); assay: ITC of HsLeo1 peptides with the HsTFIIS LW domain; type: binding; settings: HsTFIIS1–96 LW mutant K67A, pH 7.4, 200 mM NaCl, 25 °C
Procedure, shortened: as §1

HsTFIIS LW domain [4] = target: HsTFIIS LW domain (Homo sapiens, UniProt P23193, L41A); assay: ITC of HsLeo1 peptides with the HsTFIIS LW domain; type: binding; settings: HsTFIIS1–96 LW mutant L41A, pH 7.4, 200 mM NaCl, 25 °C
Procedure, shortened: as §1

HsTFIIS LW domain [5] = target: HsTFIIS LW domain (Homo sapiens, UniProt P23193, W73A); assay: ITC of HsLeo1 peptides with the HsTFIIS LW domain; type: binding; settings: HsTFIIS1–96 LW mutant W73A, pH 7.4, 200 mM NaCl, 25 °C
Procedure, shortened: as §1

HsTFIIS LW domain [6] = assay: ITC of HsLeo1 peptides with the HsTFIIS LW domain; type: binding, Homo sapiens; settings: HsTFIIS LW domain mutant printed as W339A
Procedure, shortened: as §1

ScTFIIS LW domain [7] = target: ScTFIIS LW domain (Saccharomyces cerevisiae, UniProt P07273); type: binding
ScTFIIS LW domain [8] = target: ScTFIIS LW domain (Saccharomyces cerevisiae, UniProt P07273, I69A); type: binding; settings: ScTFIIS1–81 LW mutant I69A, pH 7.4, 25 °C
ScTFIIS LW domain [9] = target: ScTFIIS LW domain (Saccharomyces cerevisiae, UniProt P07273, K66A); type: binding; settings: ScTFIIS1–81 LW mutant K66A, pH 7.4, 25 °C
ScTFIIS LW domain [10] = target: ScTFIIS LW domain (Saccharomyces cerevisiae, UniProt P07273, L41A); type: binding; settings: ScTFIIS1–81 LW mutant L41A, pH 7.4, 25 °C
ScTFIIS LW domain [11] = target: ScTFIIS LW domain (Saccharomyces cerevisiae, UniProt P07273, W72A); type: binding; settings: ScTFIIS1–81 LW mutant W72A; ITC, pH 7.4, 200 mM NaCl, 25 °C
[12] = target: TbTFIIS2–2 LW domain (residue 251–359) F340A (T. brucei); assay: ITC
[13] = target: TbTFIIS2–2 LW domain (residue 251–359) L336A (T. brucei); assay: ITC
[14] = target: HsTFIIS LW domain (residue 1–96), wild type (H. sapiens, UniProt P23193 1-96); assay: ITC
[15] = target: HsTFIIS LW domain without the C-terminus (residue 1–78) (H. sapiens, UniProt P23193 1-78); assay: ITC
[16] = target: HsTFIIS LW domain (residue 1–96) K67A (H. sapiens, UniProt P23193 1-96, K67A); assay: ITC
[17] = target: T1, ScTFIIS LW domain (residue 1–81), wild type (S. cerevisiae, UniProt P07273 1-81); assay: ITC
T1 sequence (looked up): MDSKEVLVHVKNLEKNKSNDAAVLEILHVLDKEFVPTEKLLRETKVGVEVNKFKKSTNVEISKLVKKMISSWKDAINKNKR

[18] = target: T2, ScTFIIS LW domain, longer version (residue 1–93) (S. cerevisiae, UniProt P07273 1-93); assay: ITC
T2 sequence (looked up): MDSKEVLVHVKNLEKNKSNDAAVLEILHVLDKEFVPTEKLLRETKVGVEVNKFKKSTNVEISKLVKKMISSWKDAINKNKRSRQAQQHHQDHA

[19] = target: T3, ScTFIIS LW domain (residue 1–81) L41A (S. cerevisiae, UniProt P07273 1-81, L41A); assay: ITC
T3 sequence (looked up): T1 sequence (looked up) with L41A

[20] = target: T4, ScTFIIS LW domain (residue 1–81) K66A (S. cerevisiae, UniProt P07273 1-81, K66A); assay: ITC
T4 sequence (looked up): T1 sequence (looked up) with K66A

[21] = target: T5, ScTFIIS LW domain (residue 1–81) I69A (S. cerevisiae, UniProt P07273 1-81, I69A); assay: ITC
T5 sequence (looked up): T1 sequence (looked up) with I69A

## CC(C)C[C@H](NC(=O)[C@H](CCC(=O)O)NC(=O)[C@H](CCCCN)NC(=O)[C@H](CC(N)=O)NC(=O)[C@H](CO)NC(=O)[C@@H]1CCCN1C(=O)[C@@H](N)CCC(N)=O)C(=O)N[C@@H](Cc1ccccc1)C(=O)NCC(=O)N[C@@H](CC(=O)O)C(=O)N[C@@H](CC(=O)O)C(=O)N[C@@H](CO)C(=O)N[C@@H](CCC(=O)O)C(=O)N[C@@H](CC(=O)O)C(=O)N[C@@H](CCC(=O)O)C(=O)NCC(=O)O [HsLeo1_55–70] (H-QPSNKELFGDDSEDEG-OH; N-terminus and C-terminus assumed)
HsTFIIS LW domain [1]; HsTFIIS1–78 LW
  N (ITC binding stoichiometry): 1.00
HsTFIIS LW domain [1]; wild type HsTFIIS1–96 LW
  N (ITC binding stoichiometry): 0.96
HsTFIIS LW domain [2]
  Kd: no binding
HsTFIIS LW domain [3]
  Kd: weak binding
HsTFIIS LW domain [4]
  Kd: no binding
HsTFIIS LW domain [5]
  Kd: no binding
HsTFIIS LW domain [6]
  binding (ITC), result in words: abolishes the interactions

## CC(C)C[C@H](NC(=O)[C@H](CCC(=O)O)NC(=O)[C@H](C)NC(=O)[C@H](CC(=O)O)NC(=O)[C@H](CCC(=O)O)NC(=O)[C@@H](N)CCC(=O)O)C(=O)N[C@@H](CC(=O)O)C(=O)N[C@@H](CC(=O)O)C(=O)N[C@@H](CC(C)C)C(=O)N[C@@H](Cc1ccccc1)C(=O)NCC(=O)N[C@@H](CC(=O)O)C(=O)N[C@@H](CC(=O)O)C(=O)N[C@@H](CC(N)=O)C(=O)N[C@@H](CC(=O)O)C(=O)O [ScLeo1_54–68] (H-EEDAELDDLFGDDND-OH; N-terminus and C-terminus assumed)
ScTFIIS LW domain [7]; ScTFIIS LW1–93, pH 7.4, 25 °C
  N (ITC binding stoichiometry): 1.04
ScTFIIS LW domain [7]; wild type ScTFIIS1–81 LW, pH 7.4, 25 °C
  N (ITC binding stoichiometry): 1.00
ScTFIIS LW domain [8]
  N (ITC binding stoichiometry): 0.99
ScTFIIS LW domain [9]
  N (ITC binding stoichiometry): 0.95
ScTFIIS LW domain [10]
  N (ITC binding stoichiometry): 1.03
ScTFIIS LW domain [11]
  Kd: weak binding

## TbLeo1 peptide (residue 71–86) containing the LFG motif
[12]
  Kd: 9.33 µM
[13]
  Kd: 1.11 µM

## ADMEDLFGSDADSEA (peptide, UniProt Q8WVC0 2-16, looked up) [HsLeo1 peptide (residue 2–16) containing an LFG motif]
[14]
  stoichiometry N: 1
[15]
  stoichiometry N: 1
[16]
  stoichiometry N: 1

## EEDAELDDLFGDDND (peptide, UniProt P38439 54-68, looked up) [ScLeo1 peptide (residue 54–68) containing the LFG motif]
[17]
  Kd: 3.3 µM
  stoichiometry N: 1
[18]
  Kd: 1.39 µM
  stoichiometry N: 1.04
[19]
  Kd: 37 µM
  stoichiometry N: 1.03
[20]
  Kd: 5.1 µM
  stoichiometry N: 0.95
[21]
  Kd: 44 µM
  stoichiometry N: 0.99

## QPSNKELFGDDSEDEG (peptide, UniProt Q8WVC0 55-70, looked up) [HsLeo1 peptide (residue 55–70) containing an LFG motif]
[14]
  Kd: 44 µM
  stoichiometry N: 0.96
[15]
  Kd: 57.6 µM
  stoichiometry N: 1
